# Measurements gathered from unrelated publications.
# Each line is one published result; the experiments were not run side by side.
# Organism: Aspergillus niger
# Read-out: microbial growth
SMILES,assay,test system,conditions,quantity,result
O=C(O)c1cn(C2CC2)c2cc(N3CCNCC3)c(F)cc2c1=O,broth dilution,,,MIC,25.5 µM
Cc1ccc(C)n1-c1ccc(-c2nnc(S)s2)cc1,broth dilution,ATCC6275,,MIC,125 µg/mL
Cc1ccc2nc(-c3ccco3)n(Cc3ccccc3)c2c1,,ATCC16404,,MIC,512 µg/mL
CC1=NN(CNC(=O)c2ccccc2)C(=O)C1=NNn1c(-c2ccccc2)nc2ccccc2c1=O,broth dilution,,,MIC,104 µM
Cc1cc(=O)[nH]n1C(=O)c1ccc(-n2c(C)ccc2C)cc1,broth dilution,ATCC6275,,MIC,250 µg/mL
Cc1ccc2nc(-c3ccc(Cl)c(Cl)c3)[nH]c2c1,,ATCC16404,,MIC,32 µg/mL
CC1=NN(CNC(=O)c2ccccn2)C(=O)C1=NNn1c(-c2ccccc2)nc2ccccc2c1=O,broth dilution,,,MIC,104 µM
Oc1ccc(Br)cc1-c1nc2ccccc2[nH]1,,ATCC16404,,MIC,512 µg/mL
Cc1ccc(C)n1-c1ccc(-c2nnc(-c3ccc(Br)cc3)[nH]2)cc1,broth dilution,ATCC6275,,MIC,4 µg/mL
Clc1ccccc1C(c1ccccc1)(c1ccccc1)n1ccnc1,disc diffusion,,100 µg/mL,inhibition zone,18 mm
CSc1ccc(-c2nc3ccc(C)cc3[nH]2)cc1,,ATCC16404,,MIC,64 µg/mL
O=C1NN=C(N=Cc2ccc(O)cc2O)C1=NNn1c(-c2ccccc2)nc2ccccc2c1=O,broth dilution,,,MIC,107 µM
Cc1ccc2nc(-c3cc(Br)ccc3O)[nH]c2c1,,ATCC16404,,MIC,256 µg/mL
Cc1ccc(C)n1-c1ccc(-c2nnc(-c3ccc(O)cc3)[nH]2)cc1,broth dilution,ATCC6275,,MIC,31.2 µg/mL
Clc1ccccc1C(c1ccccc1)(c1ccccc1)n1ccnc1,disc diffusion,,20000 µg/mL,inhibition zone,25 mm
O=C1NN=C(N=Cc2ccccc2)C1=NNn1c(-c2ccccc2)nc2ccccc2c1=O,broth dilution,,,MIC,57.1 µM
Cc1ccc(C)n1-c1ccc(-c2n[nH]c(=S)[nH]2)cc1,broth dilution,ATCC6275,,MIC,> 500 µg/mL
